Compound activity: PubChem, The Scripps Research Institute Molecular Screening Center
Rows were chosen to be rich in hits. Some 1.9% of all compounds tested hit in one or more screens of this group.
M5 PAM – CHRM5 positive allosteric modulation | 360,000 compounds, 0.3% hits | P08912 | activation, % at 3 µM | CHO-K1 hM5, Fluo-8 calcium, ACh EC20 PAM; 0% = ACh EC20, 100% = ACh EC100;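 active = activation above the run cutoff, the mean activation of all test compounds plus 3 SD, cut at about 18% in these data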
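System – CHO-K1 hM5 cells · Compound – 3 µM, single dose · Incubation – compound preincubation 140 s before EC20 acetylcholine addition · Technique – Fluo-8 calcium fluorescence · Measure – Max/basal fluorescence ratio as % of EC20–EC100 ACh window · Benchmarks – low control EC20 acetylcholine (0%), high control EC100 acetylcholine (100%) · Replication – singlicate, one well per test compound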
M5 antag – blocks acetylcholine activation of human M5 receptor; CHO-hM5 cells, Fluo-8 calcium fluorescence, ACh EC80; 360,000 compounds, 0.59% hits; P08912; inhibition, % at 3 µM; AID 624040;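 active = inhibition above a per-plate cutoff, the mean of that plate's test compounds plus 3 SD, cut at about 27% in these data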
M4 antag – blocks acetylcholine activation of human M4 receptor; P08173; CHO-hM4 cells, ACh EC80, Fluo-8 calcium fluorescence; inhibition, % at 3 µM; 360,000 compounds, 0.73% hits;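 active = inhibition above its plate's cutoff, the mean inhibition of sample wells plus 3 SD, cut at about 27% in these data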
Target sequence (P08173 whole entry, looked up): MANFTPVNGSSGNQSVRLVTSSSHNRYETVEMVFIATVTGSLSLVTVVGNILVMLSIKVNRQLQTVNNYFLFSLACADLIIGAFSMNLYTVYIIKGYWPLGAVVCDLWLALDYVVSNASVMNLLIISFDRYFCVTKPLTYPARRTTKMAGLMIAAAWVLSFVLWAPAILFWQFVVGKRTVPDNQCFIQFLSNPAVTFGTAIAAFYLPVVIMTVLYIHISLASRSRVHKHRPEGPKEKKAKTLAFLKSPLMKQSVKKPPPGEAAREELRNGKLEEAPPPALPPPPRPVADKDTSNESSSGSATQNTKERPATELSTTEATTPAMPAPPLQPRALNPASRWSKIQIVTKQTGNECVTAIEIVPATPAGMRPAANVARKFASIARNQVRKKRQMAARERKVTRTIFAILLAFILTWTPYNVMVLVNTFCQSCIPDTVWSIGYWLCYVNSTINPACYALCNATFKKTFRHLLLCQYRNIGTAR
CHRM5 agonist – CHRM5 agonism in calcium assay; P08912; CHO-K1 hM5 cells, Fluo-8 calcium fluorescence; 0% DMSO wells, 100% maximal acetylcholine response; activation, % at 3 µM; 360,000 compounds, 0.19% hits; AID 624037;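 active = activation above the run's mean over test compounds plus 3 SD, cut at about 23% in these data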;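 note: signal is peak over basal fluorescence ratio across the kinetic read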
M4 ag – agonists of human muscarinic M4 receptor (CHRM4); P08173; CHO-K1 hM4/Gqi5, Fluo-8 calcium fluorescence; vehicle 0%, full acetylcholine response 100%; activation, % at 3 µM; 360,000 compounds, 0.14% hits;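 active = activation above the run mean over all test wells plus 3 SD, cut at about 32% in these data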;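 note: peak over basal fluorescence ratio per well then scaled between controls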
CHRM4 PAM – CHRM4 positive allosteric modulation. P08173. CHO-K1 hM4/Gqi5, Fluo-8 calcium fluorescence, ACh EC20; 0% = ACh EC20, 100% = maximal ACh. activation, % at 3 µM. 360,000 compounds, 0.4% hits;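 active = activation above its plate's cutoff, the mean activation of sample wells plus 3 SD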
Each line names hits and unclear results; the compound was inactive in the other large screens.

O=C(CCCN1C(=O)/C(=C\c2cccs2)SC1=S)Nc1cccc(C(=O)O)c1	CHRM4 PAM 21.1
CCN(C(=O)COC(=O)c1c(-c2ccccc2)noc1C)C1CCS(=O)(=O)C1 (stereo not drawn)	none
O=C(c1cc(COc2ccc3ncccc3c2)on1)N1CCCC1	none
O=C(NCCCc1ccccc1)c1ccc(Br)o1	CHRM4 PAM 31
COc1ccc(-c2cn3cccnc3n2)cc1NC(=O)CC(C)C	none
COc1ccc(C/C(C)=N/NC(=O)c2ccc(Cl)cc2)cc1	none
CC(C)(C)n1nnnc1C(c1cccs1)N1CCN(Cc2ccccc2)CC1 (stereo not drawn)	none
Cn1nc(C(=O)NCc2ccco2)c2ccccc2c1=O	CHRM4 PAM 23
CCOC(=O)CC(=O)Nc1ccccc1C(=O)O	CHRM4 PAM 25
CCCCCc1c(-c2ccc(Cl)cc2)ncn1CCc1ccccc1OC	none
COc1ccc(NC(=O)/C=C/c2ccc(OC(F)F)cc2)cn1	none
CCOC(=O)c1cc(NC(=O)CN2CCCC2)cc(C(=O)OCC)c1	none
CC1CCCN(CC(=O)N2c3ccccc3Sc3ccccc32)C1 (stereo not drawn)	M5 antag 30, M4 antag 33
Cc1cccc(C(=O)NC(=S)NNC(=O)c2ccc(Cl)cc2)c1	M5 antag 30.5, M4 antag 39.6, CHRM5 agonist 89.8, M4 ag 132.5
O=C(O)c1cc([N+](=O)[O-])c(Sc2nc3ccccc3[nH]2)c([N+](=O)[O-])c1	none
S=c1[nH]nc(-c2ccncc2)n1/N=C/c1cn(-c2ccccc2)nc1-c1ccccc1	M5 PAM 22.7
COCCNC(=O)C(NC(=O)C1CCCCC1)C12CC3CC(CC(C3)C1)C2 (stereo not drawn)	none
O=C1N[C@@H](c2ccccc2)COC(=O)[C@H](Cc2ccc(F)cc2)CC/C=C/C[C@H]1CC(=O)N(CCO)Cc1ccccc1	none
CCOC(=O)C(=CN=C(N)Nc1nc2ccccc2o1)C(=O)OCC	CHRM4 PAM 20
O=C(Cc1c[nH]c2ccccc12)N1CCN(S(=O)(=O)c2ccc(F)cc2)CC1	none
O=C(O)Cn1c(=O)cnc2ccccc21	M4 antag 27
CCOC(=O)COc1ccccc1/C=C\[N+](=O)[O-]	M4 antag 27
Cc1ccc(C(=O)OCC(=O)NCCc2ccc(F)cc2)cc1S(=O)(=O)N1CCOCC1	none
O=C(CN1CCCCC1)N1c2ccccc2Oc2ccccc21	M4 antag 37
Cn1nc(C(F)(F)F)c(/C=N/OC(=O)c2ccccc2)c1SCc1ccc(Cl)cc1	none
COc1ccc(C)cc1NC(=O)CN1C(=O)COc2ccc(C)cc21	M5 PAM 22
CCc1ccc(NC(=O)c2nc(S(=O)(=O)Cc3ccccc3)ncc2Cl)cc1	M4 antag 68
Cn1nnc2cc(C(=O)NC3CC3)ccc21	M5 PAM 40.0
CC(C)c1ccc(S(=O)(=O)Nc2ccc(SC(F)F)cc2)cc1	M4 antag 28
COc1ccccc1C(=O)N(CCC1CCCN1C)c1nc2ccccc2s1 (stereo not drawn)	M5 antag 27.4
CC(=O)c1ccc(N2CCN(CC(O)COC(c3ccccc3)c3ccccc3)CC2)cc1 (stereo not drawn)	M4 antag 40
CCCCNC(=O)C1c2ccccc2OCC(=O)N1Cc1ccccc1 (stereo not drawn)	CHRM4 PAM 22.7
Cc1ccc(-n2c(SCCN)nnc2-c2cccc(C)c2)cc1	none
O=C(O)/C=C/c1cn(Cc2ccccc2Cl)nc1-c1ccccc1	M5 PAM 19.8
COc1cccc(NC(=O)CSC2=C(C#N)C(c3ccco3)C3=C(CCCC3=O)N2)c1 (stereo not drawn)	none
O=C(Nc1nccc(-c2cccs2)n1)c1ccccc1Cl	none
Cn1nc(C(=O)Nc2cccnc2)c2ccccc2c1=O	none
COc1ccc(N(CC(=O)NC2CCCCC2)C(=O)CCCC(=O)Nc2ccccn2)c(OC)c1	none
COc1ccc(-n2c(CN3CCN(c4ccccc4OC)CC3)nc3ccc([N+](=O)[O-])cc3c2=O)c(OC)c1	none
CC(C)c1ccc(N(CC(=O)NC2CCCCC2)C(=O)CNC(=O)c2ccco2)cc1	none
CN1C(=S)SC(C)(C)C1(C)NO (stereo not drawn)	M5 PAM 26
CCc1ccc(S(=O)(=O)Nc2c(C)nc3nc[nH]n3c2=O)cc1	M5 PAM 37.8
NS(=O)(=O)c1ccc(Nc2nc(-c3ccc4ccccc4c3)cs2)cc1	M4 antag 37
Cc1[nH]c(=O)c(C#N)c(C)c1CCC(=O)Nc1cc(S(C)(=O)=O)ccc1Cl	CHRM4 PAM 20.3
O=C(OCCCc1cc2ccccc2c(=O)o1)c1ccccc1C(F)(F)F	none
CC(=O)[C@@]1(O)CC[C@H]2[C@@H]3C[C@H](C)C4=CC(=O)CC[C@]4(C)[C@H]3CC[C@@]21C	M4 antag 33
COc1ccc(NC(=O)CSc2ncnc3c2cnn3Cc2ccccc2)cc1	none
CCN(C[C@H]1N[C@@](C)(C(=O)OC)[C@H]2C(=O)N(Cc3ccccc3)C(=O)[C@@H]12)C(=O)c1ccc(C(C)(C)C)cc1	none
CCOC(=O)C1CCN(C(=O)Cn2c(=O)c3cccn3c3cccnc32)CC1	none
Cc1oc(C(=O)O)cc1COc1ccccc1Cl	M5 PAM 41.8, CHRM5 agonist 29.7
CNCCC=C1c2ccccc2CCc2ccccc21	M5 antag 93, M4 antag 67
CCC1=NN(C(=O)c2ccc(Br)cc2)C(O)(c2ccc(C)cc2)C1 (stereo not drawn)	CHRM4 PAM 22
CC(C)n1cc(C(=O)c2ccccc2O)cc(C#N)c1=O	none
CCN1CCN(c2ccc(NC(=O)c3ccccc3F)cc2Cl)CC1	none
CCCCCCCN1C(N(C)C)=NC[C@@H]1Cc1ccccc1	M4 antag 32.4
Cc1ccc(-n2ncc(C#N)c2/N=C/N2CCOCC2)cc1	CHRM4 PAM 21.6
COc1cccc(NC(=O)CN(C)C(=O)c2cc(-c3ccccc3)nn2-c2ccccc2)c1	CHRM4 PAM 18.1
Cc1nn(CC(=O)N2CCc3ccccc32)c(C)c1S(=O)(=O)NC(C)(C)C	CHRM4 PAM 16.3
Cc1nnsc1C(=O)N1CCCC(C)(C(=O)NS(=O)(=O)C2CC2)C1 (stereo not drawn)	CHRM4 PAM 20
Cc1ccc(C(C(=O)NCc2ccc(F)cc2)N(CCCO)C(=O)C2COc3ccccc3O2)o1 (stereo not drawn)	M4 antag 41
